Results from ChEMBL document CHEMBL4513216, “Probing the Open Global Health Chemical Diversity Library for Multistage-Active Starting Points for Next-Generation Antimalarials” (ACS Infect Dis, 2020).

Test: Toxicity liver stage against HepG2, at 10uM
Format: cell-based
Parameters: test concentration 10 uM, cell line HepG2-A16-CD81EGFP
Conditions: human, HepG2-A16-CD81EGFP cells; read-out: INHIBITION
Outline: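 Uninfected HepG2-A16-CD81EGFP cells, 3 × 10^3 per well, 1536-well, plated on prespotted compound at 10 μM final, parasite-free screening media added to match infected plates; puromycin 10 μM positive, DMSO 0.5% negative; run in parallel with 48 h PbLuc assay at 37 °C, 5% CO2; viability by CellTiter-Glo luminescence, normalized to controls.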

In the case of `O=C1CC[C@H]2[C@H](CCN2Cc2ccccn2)N1CC1CCOCC1`, the cytotoxicity at 10 µM is reported as 3.59%.

Work on `CCC(C)NC(=O)c1ccccc1-n1cnnn1` (stereo unspecified) yielded a cytotoxicity at 10 µM of 13%.

In the case of `COc1cccc(COCC(=O)N2CCCC(c3nncn3C)C2)c1` (stereo unspecified), the cytotoxicity at 10 µM is reported as -6.36%.

Molecule `O=C(c1ccc(F)cc1Cl)N1CCC(Nc2cccnn2)CC1` has a cytotoxicity at 10 µM of -8.08%.

Molecule `Cc1nc(NCc2coc(-c3ccccc3)n2)cc(C2CCNCC2)n1` has a cytotoxicity at 10 µM of 7.94%.

`Cc1ccc(CNCc2c[nH]nc2C(C)(C)C)c(OC2CCOC2)c1` (stereo unspecified) showed a cytotoxicity at 10 µM of 13.8%.

In the case of `O=C1CN(Cc2nnc(-c3ccc(Br)o3)o2)CCN1`, the cytotoxicity at 10 µM is reported as 13.5%.

In the case of `O=C(C1CC=CC1)N1CCC2(CC1)CN(Cc1ccccn1)CCO2`, the cytotoxicity at 10 µM is reported as -10.1%.

Work on `CN(CC(=O)N1CCCC1c1cnn(C)c1)Cc1ccccc1` (stereo unspecified) yielded a cytotoxicity at 10 µM of -4.38%.

In the case of `CN(C)CCN1CCOCC2(CCCN(C(=O)c3ccccn3)C2)C1` (stereo unspecified), the cytotoxicity at 10 µM is reported as 6.67%.

In the case of `NC(=O)C1(CCCc2ccccn2)CCCN(Cc2ncc[nH]2)C1` (stereo unspecified), the cytotoxicity at 10 µM is reported as -0.00173%.

In the case of `O=C(O)c1cn(-c2ccccn2)c(=O)c2ccccc12`, the cytotoxicity at 10 µM is reported as 0.847%.

Molecule `O=C(CCCc1nc(C2CC2)no1)N1CCCC(c2ccn[nH]2)C1` (stereo unspecified) has a cytotoxicity at 10 µM of 12%.

With `CCSc1ccc(C(=O)N2CC[C@](C)(O)[C@H](C)C2)s1` the cytotoxicity at 10 µM was -12.2%.

In the case of `Cc1nc2ccccc2nc1CN1CCCC1c1c(C)nn(C)c1C` (stereo unspecified), the cytotoxicity at 10 µM is reported as -1.78%.

In the case of `Cc1oc(-c2ccsc2)nc1CN1CC[C@@H]2CCCC[C@H]2C1`, the cytotoxicity at 10 µM is reported as 7.16%.

In the case of `Cc1cc(=O)n(CC(=O)Nc2ccc(C(N)=O)cc2)nc1C`, the cytotoxicity at 10 µM is reported as -10.9%.

For `CC(O)CN1CCN(C(=O)c2cccn2Cc2ccncc2)CC1` (stereo unspecified), the cytotoxicity at 10 µM was -10.9%.

For `Oc1ccccc1CN1C[C@H](O)C[C@H]1c1nc(Cc2ccccc2)no1`, the cytotoxicity at 10 µM was -4.82%.

In the case of `CN(C)C(=O)[C@H]1C[C@@H]2CCN(C3CCOCC3)C[C@@H]2O1`, the cytotoxicity at 10 µM is reported as -3.01%.

Molecule `CN(CC(N)=O)CC(=O)N1CC=C(c2ccccc2)CC1` has a cytotoxicity at 10 µM of -5.1%.

In the case of `CCS(=O)(=O)N1Cc2[nH]nc(COCc3cccnc3)c2C1`, the cytotoxicity at 10 µM is reported as 11.9%.

`NCCC(=O)N1CCC2(CC1)CN(C(=O)c1ccc(Cl)cc1)CCO2` showed a cytotoxicity at 10 µM of 3.1%.

Work on `CNc1cc2c(nn1)CCN(C(=O)c1ccccc1-n1cccn1)C2` yielded a cytotoxicity at 10 µM of 1.91%.

`O=C(c1cncc(Br)c1)N1CCC(O)(Cn2ccc3ccncc32)CC1` showed a cytotoxicity at 10 µM of 2.44%.

`Cc1nc(C)n(CC2CCCN(Cc3cccc(C(N)=O)c3)C2)n1` (stereo unspecified) gave a cytotoxicity at 10 µM of -29%.

Work on `CC(C)c1cc(COCCC(=O)O)no1` yielded a cytotoxicity at 10 µM of -6.5%.

In the case of `O=S(=O)(c1cccs1)N1CC[C@H]2[C@H]1CCN2CC1CC1`, the cytotoxicity at 10 µM is reported as 2.94%.

Molecule `COc1nc(C)ccc1CNc1cc(N2CCCC2CO)ncn1` (stereo unspecified) has a cytotoxicity at 10 µM of -8.02%.

For `Cn1cnnc1C1CCN(C(=O)c2cc(-c3ccccc3)on2)CC1`, the cytotoxicity at 10 µM was 3.77%.

With `O=C(NC1CCCc2nc(N3CCOCC3)ncc21)C1CCCC1` (stereo unspecified) the cytotoxicity at 10 µM was -2.3%.

In the case of `CC(=O)Nc1c(C)noc1C=Cc1ccc(S(=O)(=O)NC2CC2)cc1`, the cytotoxicity at 10 µM is reported as 0.54%.

With `Cc1ccccc1C(=O)N1CCC2(CCCN2CCN(C)C)CC1` the cytotoxicity at 10 µM was 3.56%.

Work on `Cc1cc(CN(C)C(=O)CN2CCCC2=O)no1` yielded a cytotoxicity at 10 µM of 3.05%.

Work on `Cc1ccc(C)c(S(=O)(=O)NC(=O)COc2cccc(C#N)c2)c1` yielded a cytotoxicity at 10 µM of 9.7%.

`CCc1nc(C(=O)N2CCCC2)nn1-c1c(Cl)cccc1Cl` showed a cytotoxicity at 10 µM of -2.04%.

With `CN(Cc1cccnc1)c1nc(-c2ccccn2)nc2c1CCNCC2` the cytotoxicity at 10 µM was 3.64%.

Work on `CN(Cc1cc(C2CC2)on1)C(=O)C(c1cccnc1)N1CCCC1` (stereo unspecified) yielded a cytotoxicity at 10 µM of -41.6%.

In the case of `Fc1ccccc1NCc1nc2n(n1)CCCCC2`, the cytotoxicity at 10 µM is reported as 2.02%.

Work on `CCCc1cncnc1N1CCCC2(CCC(=O)N(C3CCCC3)C2)C1` (stereo unspecified) yielded a cytotoxicity at 10 µM of 0.887%.

With `CC(NCCn1cccn1)c1ccc(F)cc1F` (stereo unspecified) the cytotoxicity at 10 µM was 1.99%.

Molecule `CO[C@H]1CCN(S(=O)(=O)c2cn(C)cn2)[C@H]1Cc1cnn(C)c1` has a cytotoxicity at 10 µM of 2.63%.

Molecule `O=C(CCO)N1CCOC2(CCCN(C(=O)c3ccco3)C2)C1` (stereo unspecified) has a cytotoxicity at 10 µM of -11.7%.

For `CO[C@H]1CN(S(=O)(=O)c2ccccc2F)C[C@@]12CCCO2`, the cytotoxicity at 10 µM was -3.08%.

`C=C(C)COc1ccc(C(=O)NCC2CC(CC)=NO2)cc1` (stereo unspecified) showed a cytotoxicity at 10 µM of -48.2%.

`NC1(c2nc(-c3cccs3)cc(=O)[nH]2)CCCCC1` showed a cytotoxicity at 10 µM of 6.03%.

`Cc1cc2nc(C(C)C)cc(N(C)CC3CCCN(CCO)C3)n2n1` (stereo unspecified) showed a cytotoxicity at 10 µM of 7.52%.

Work on `Cc1noc(C)c1CCC(=O)N1CCN(CCn2cccn2)CC1` yielded a cytotoxicity at 10 µM of -24.2%.

`O=C(c1cnc2n1CCCC2)N1CCCC1` gave a cytotoxicity at 10 µM of -10.6%.

For `CCCOCC(=O)N1CCC2(CC1)c1nc[nH]c1CCN2S(C)(=O)=O`, the cytotoxicity at 10 µM was 3.22%.

For `N#Cc1cc(F)c(NCCc2cccnc2)c(F)c1`, the cytotoxicity at 10 µM was -68.5%.

Work on `CCc1ncc(CN2CCCC3(CCC(=O)N(CCC(C)C)C3)C2)cn1` (stereo unspecified) yielded a cytotoxicity at 10 µM of -7.66%.

In the case of `Cc1cccc(C2(NCCCS(C)(=O)=O)CCCC2)c1`, the cytotoxicity at 10 µM is reported as 1.3%.

For `CCNC(=O)N1CCc2ccc(NC(=O)NCCOCC)cc21`, the cytotoxicity at 10 µM was -3.86%.

For `O[C@]1(c2ccccn2)CC[C@@H]2CN(Cc3cccc4ncccc34)C[C@@H]21`, the cytotoxicity at 10 µM was -2.09%.

`O=C1CCN(C(=O)NCc2cccc(Oc3ccccc3)c2)CCN1` gave a cytotoxicity at 10 µM of 4.11%.

Work on `Cc1ncncc1C(=O)N1CCCN(Cc2nccn2C(C)C)CC1` yielded a cytotoxicity at 10 µM of 5.79%.

Work on `CCN(CC)S(=O)(=O)N(C)Cc1ccncc1` yielded a cytotoxicity at 10 µM of 0.52%.

With `Cc1cnc2c(c1NCc1cccnc1)c(=O)n(C)c(=O)n2C` the cytotoxicity at 10 µM was -2.02%.

In the case of `COCC(=O)N1CCCC(COc2ccccc2C)C1` (stereo unspecified), the cytotoxicity at 10 µM is reported as 2.06%.

Molecule `Cc1ccc(C2CN(C(=O)c3c(C)cc(C)[nH]c3=O)CCO2)c(C)c1` (stereo unspecified) has a cytotoxicity at 10 µM of -19.8%.

With `Cc1nc(CN2CCc3nn(C)c(=O)cc3C2)oc1C` the cytotoxicity at 10 µM was -2.74%.

Molecule `CC(CC(=O)N1CCC(c2nnc3n2CCC3)CC1)n1cccc1` (stereo unspecified) has a cytotoxicity at 10 µM of 8.11%.

Work on `CCCC(=O)N1CCC(c2nc(O)c3c(n2)CCN(C2CCCC2)C3)C1` (stereo unspecified) yielded a cytotoxicity at 10 µM of 9.34%.

In the case of `O=C(C1CCC1)N1C[C@@H]2CN(c3ccccc3)C(=O)[C@@H]2C1`, the cytotoxicity at 10 µM is reported as 1.05%.

Work on `O=C(NCc1ccccc1OCC1CC1)C1CCOC1` (stereo unspecified) yielded a cytotoxicity at 10 µM of 4.94%.

`COCC(NC1CSCCSC1)c1ccnn1C` (stereo unspecified) gave a cytotoxicity at 10 µM of 4.34%.

`Cc1ccc2c(c1)C1(CCNCC1)CC2OCC1CC1` (stereo unspecified) showed a cytotoxicity at 10 µM of 6.13%.

`O=C(N[C@H]1COC[C@@H]1N1CCCC1)c1csc(Cc2ccccc2)n1` showed a cytotoxicity at 10 µM of -30.2%.

Work on `Cc1cc(C)n(-c2ccc(NCCNS(=O)(=O)c3ccccc3)nn2)n1` yielded a cytotoxicity at 10 µM of -0.771%.

For `CCc1nc2n(n1)CC(NCc1ccccc1OCC(=O)NC)CC2` (stereo unspecified), the cytotoxicity at 10 µM was 4.57%.

For `COc1c(C2CCCN2Cc2csc(C(C)C)n2)c(C)nn1C` (stereo unspecified), the cytotoxicity at 10 µM was -1.53%.

`CN1CCO[C@@H]2CN(C(=O)c3ccc4[nH]ccc4c3)CC[C@@H]2C1` gave a cytotoxicity at 10 µM of -108%.

Work on `O=C(c1ccc(Oc2cccnc2)cc1)N1CCN(CCO)CC1` yielded a cytotoxicity at 10 µM of -41.5%.

With `Cc1cc(-c2nn(C)c(Cl)c2CN2CCOCC(O)C2)no1` (stereo unspecified) the cytotoxicity at 10 µM was -14.8%.

For `CNC(=O)C(C)(C)N1CCC[C@H]1C(=O)NCCN(C)C`, the cytotoxicity at 10 µM was 2.2%.

In the case of `O=C(NCCN1CCCCC1=O)C1CCC(=O)N(C2CCCC2)C1` (stereo unspecified), the cytotoxicity at 10 µM is reported as -10.8%.

In the case of `CN(CCCNC(=O)c1ccccc1F)CC(F)(F)F`, the cytotoxicity at 10 µM is reported as -9.25%.

For `CC(C(=O)N(Cc1ccc(C#N)cc1)CC(F)(F)F)S(C)(=O)=O` (stereo unspecified), the cytotoxicity at 10 µM was -2.6%.

`Cc1ccc(C(=O)NCC2CCCCO2)c(=O)[nH]1` (stereo unspecified) gave a cytotoxicity at 10 µM of -0.628%.

In the case of `c1cnc(N2CCN(C3CCC[C@@H]4CN(CC5CC5)C[C@H]34)CC2)nc1` (stereo partly specified), the cytotoxicity at 10 µM is reported as 8.97%.
